pEC50, pKi: −log10 of the molar value.
What was measured:
[1] = test system: Human immunodeficiency virus 1; test: Antiviral activity against HIV1 NL4-3 infected in human MT2 cells measured after 3 to 4 days by luciferase reporter gene assay; type: functional, organism-based
[2] = molecular target: Human immunodeficiency virus type 1 integrase (Human immunodeficiency virus 1, UniProt Q7ZJM1); test: Allosteric inhibition of [3H]-2-tert-butoxy-2-[2-methyl-4-(p-tolyl)-3-quinolyl]acetic acid binding to HIV1 integrase measured after 1 hr under dark condition by microbeta plate reader method
Outline: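 Scintillation proximity displacement of tritiated LEDGF-site inhibitor from purified HIV-1 integrase (13 μM) premixed 1 h with PVT SPA beads (2 mg/mL); […]. Buffer 26 mM MOPS pH 7.0, 11 mM DTT, 100 mM NaCl, 20 mM MgCl2, 0.05% NP-40, 5% PEG-8000. Compounds 100 μM to 0.0512 nM, ten 5-fold dilutions. 1 h rocking, RT, dark; read after overnight; Ki derived.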

[3] = Volume of distribution at steady state in Sprague-Dawley rat at 1 mg/kg, iv infusion for 10 mins or 5 mg/kg, po administered via gavage by LC-MS/MS analysis; type: ADME, organism-based; conditions: in vivo, read-out: Vdss
Outline: (§1)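 Rats given iv via implanted venous cannula as 10 min infusion, or oral gavage after overnight fast; vehicle 10% dimethylacetamide/90% PEG400 for both routes. Plasma from venous-port blood, treated with CH3CN containing internal standard, analysed by LC-MS/MS; oral plasma levels followed 24 h after 5 mg/kg. Parameters by noncompartmental analysis of concentration-time data.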

[4] = Clearance in Sprague-Dawley rat at 1 mg/kg, iv infusion for 10 mins or 5 mg/kg, po administered via gavage by LC-MS/MS analysis; type: ADME, organism-based; conditions: in vivo; outline: as §1
[5] = test system: Human immunodeficiency virus 1; test: Selectivity ratio of EC50 for HIV1 NL4-3 infected in human MT2 cells in presence of human serum albumin to EC50 for HIV1 NL4-3 infected in human MT2 cells in absence of human serum albumin; type: functional
[6] = Stability of the compound in human liver microsomes assessed as parent compound remaining at 0.5 uM measured after 10 mins in presence of NADPH by LC-MS/MS analysis; type: ADME, Microsome; conditions: read-out: Stability
Outline: (§2)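 CYP-mediated turnover: 0.5 μM compound with human or rat liver microsomes (1 mg/mL) in 100 mM sodium phosphate pH 7.4, 6.6 mM MgCl2, 37 °C; started with NADPH, DMSO 0.014%. Samples quenched at 0 and 10 min; parent remaining by LC-MS/MS; duplicate.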

[7] = Stability of the compound in rat liver microsomes assessed as parent compound remaining at 0.5 uM measured after 10 mins in presence of NADPH by LC-MS/MS analysis; type: ADME, Microsome; conditions: read-out: Stability; outline: as §2
[8] = Half life in Sprague-Dawley rat at 1 mg/kg, iv infusion for 10 mins or 5 mg/kg, po administered via gavage by LC-MS/MS analysis; type: ADME, organism-based; conditions: in vivo; outline: as §1
[9] = Permeability of the compound in pH 7.4 buffer at 100 uM measured after 4 hrs by sandwich-PAMPA; type: ADME; conditions: read-out: permeability
Outline: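 Parallel artificial membrane permeability: compound at 100 μM in donor buffer pH 7.4, permeating to acceptor through artificial membrane over 4 h; donor, acceptor and t0 solutions read by UV plate reader; triplicate.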

[10] = Therapeutic index, ratio of CC50 for human MT2 cells to EC50 for HIV1 NL4-3 infected in human MT2 cells; type: toxicity, cell-based; conditions: read-out: Ratio CC50/EC50
[11] = Cmax in Sprague-Dawley rat at 1 mg/kg, iv infusion for 10 mins or 5 mg/kg, po administered via gavage by LC-MS/MS analysis; type: ADME, organism-based; conditions: in vivo; outline: as §1
[12] = Oral bioavailability in Sprague-Dawley rat at 5 mg/kg administered via gavage by LC-MS/MS analysis; type: ADME, organism-based; conditions: in vivo; outline: as §1
[13] = test system: Human immunodeficiency virus 1; test: Antiviral activity against HIV1 NL4-3 infected in human MT2 cells measured after 3 to 4 days in presence of human serum albumin by luciferase reporter gene assay; type: functional, organism-based; conditions: Human immunodeficiency virus 1, NL4-3, MT2
[14] = Cytotoxicity against human MT2 cells measured after 4 days by XTT assay; type: cell-based
Outline: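 MT-2 cell viability measured by XTT after 4 days of compound exposure, run in parallel with the antiviral assay; CC50 from n ≥ 2 determinations.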

[15] = Tmax in Sprague-Dawley rat at 1 mg/kg, iv infusion for 10 mins or 5 mg/kg, po administered via gavage by LC-MS/MS analysis; type: ADME, organism-based; conditions: in vivo; outline: as §1
[16] = AUC (0 to 24 hrs) in Sprague-Dawley rat at 1 mg/kg, iv infusion for 10 mins or 5 mg/kg, po administered via gavage by LC-MS/MS analysis; type: ADME, organism-based; conditions: in vivo; outline: as §1
[17] = test system: Human immunodeficiency virus 1; test: Antiviral activity against HIV1 NL4-3 harboring G140S/Q148H mutant infected in human MT2 cells measured after 3 to 4 days by luciferase reporter gene assay; type: functional, organism-based; conditions: Human immunodeficiency virus 1, NL4-3, MT2
Outline: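 MT-2 cells (RPMI 1640, 10% heat-inactivated FBS, 10 mM HEPES pH 7.55, 2 mM L-glutamine, penicillin/streptomycin) infected with titered NL4-3 Renilla luciferase reporter virus (luciferase replacing nef) carrying integrase G140S/Q148H, with serial compound dilutions from 10 mM DMSO stock, final DMSO 1%; luciferase read after 3–4 days; EC50 from median effect equation; n ≥ 2, some n = 1.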

[18] = Human immunodeficiency virus 1, NL4-3, MT2

Human immunodeficiency virus type 1 integrase, sequence (Q7ZJM1 whole entry): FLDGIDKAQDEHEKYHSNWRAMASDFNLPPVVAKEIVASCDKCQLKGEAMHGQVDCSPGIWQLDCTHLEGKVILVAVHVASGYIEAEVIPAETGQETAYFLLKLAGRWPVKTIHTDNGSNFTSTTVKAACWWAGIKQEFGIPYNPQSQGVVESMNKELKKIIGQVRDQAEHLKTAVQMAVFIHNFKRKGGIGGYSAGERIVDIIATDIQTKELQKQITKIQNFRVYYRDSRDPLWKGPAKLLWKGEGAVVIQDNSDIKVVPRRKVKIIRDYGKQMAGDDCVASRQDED

SMILES	pEC50 [1, 18]	pKi [2]	remaining at 10 min, 0.5 µM [6]	remaining at 10 min, 0.5 µM [7]	Papp at 4 h, 100 µM [9]	also measured
Cc1nc2cc(-c3ccccc3)nn2c(-c2ccccc2)c1C(OC(C)(C)C)C(=O)O (configuration not stated)	< 4.40	5.43				
Cc1ccccc1-c1cccc(-c2cc3nc(C)c([C@H](OC(C)(C)C)C(=O)O)c(-c4cc(F)c5c(c4C)CCCO5)n3n2)c1	8.22		95%	97%	47.1 ×10⁻⁶ cm/s	Vd [3]: 0.5 L/kg; clearance [4]: 7.1 mL/min/kg; Ratio EC50 [5]: 5; half-life [8]: 246 min; selectivity ratio [10]: 4690; Cmax [11]: 1290 nM; bioavailability [12]: 32%; pEC50 [13]: 7.52; CC50 at 96 h [14]: 28.2 µM; Tmax [15]: 3 h; AUC(0-t) [16]: 6.3 µM·h
Cc1ccc(-c2c(C(OC(C)(C)C)C(N)=O)c(C)nc3cc(-c4ccccc4)nn23)cc1 (configuration not stated)	4.74					
Cc1nc2cc(-c3cccc(OCc4ccccc4)c3)nn2c(N2CCC(C)(C)CC2)c1C(OC(C)(C)C)C(=O)O (configuration not stated)	7.22		100%	100%	37.5 ×10⁻⁶ cm/s	
Cc1ccc(-c2cc3nc(C)c(C(OC(C)(C)C)C(=O)O)c(-c4cc(F)c5c(c4C)CCCO5)n3n2)cc1 (configuration not stated)	7.00		95%	94%	49.2 ×10⁻⁶ cm/s	
Cc1ccc(-c2c(C(OC(C)(C)C)C(=O)O)c(C)nc3ccnn23)cc1 (configuration not stated)	5.35	5.70				
Cc1nc2cc(-c3cccc(-c4ccncc4)c3)nn2c(-c2cc(F)c3c(c2C)CCCO3)c1[C@H](OC(C)(C)C)C(=O)O	8.52		46%	94%	48.8 ×10⁻⁶ cm/s	Ratio EC50 [5]: 23; selectivity ratio [10]: 4410; pEC50 [13]: 7.15; CC50 at 96 h [14]: 13.2 µM
Cc1nc2cc(-c3ccccc3)nn2c(C)c1C(OC(C)(C)C)C(=O)O (configuration not stated)	< 4.40	< 4.40				
COc1cccc(-c2c(C(OC(C)(C)C)C(=O)O)c(C)nc3cc(-c4ccccc4)nn23)c1 (configuration not stated)	< 4.40	4.82				
Cc1nnc(C(=O)NC(C)(C)c2nc(C(=O)NCc3ccc(F)cc3)c(O)c(=O)n2C)o1 [RALTEGRAVIR]	8.70					pEC50 [17]: 5.62
Cc1nc2cc(-c3ccccc3)nn2c(-c2cc(F)c3c(c2C)CCCO3)c1[C@@H](OC(C)(C)C)C(=O)O	4.89	< 4.28				
COc1ccc(-c2c(C(OC(C)(C)C)C(=O)O)c(C)nc3cc(-c4ccccc4)nn23)cc1 (configuration not stated)	5.77	6.51				
Cc1nc2cc(-c3cccc(-c4ccccc4)c3)nn2c(N2CCC(C)(C)CC2)c1C(OC(C)(C)C)C(=O)O (configuration not stated)	6.89					
Cc1nc2ccccc2c(-c2ccc3c4c(ccnc24)CCO3)c1[C@H](OC(C)(C)C)C(=O)O [BI-224436]	7.30					selectivity ratio [10]: 66800; CC50 at 96 h [14]: 3340 µM
Cc1nc2cc(-c3ccccc3)nn2c(-c2cc(F)c3c(c2C)CCCO3)c1C(OC(C)(C)C)C(=O)O (stereo in doubt; 15)		5.47				pEC50 [1]: < 4.40
Cc1ccc(-c2c(C(OC(C)(C)C)C(=O)O)c(C)nc3cc(-c4ccccc4)nn23)cc1 (configuration not stated)	6.21	6.15 to 6.17				CC50 at 96 h [14]: 77 µM
Cc1cccc(-c2c(C(OC(C)(C)C)C(=O)O)c(C)nc3cc(-c4ccccc4)nn23)c1 (configuration not stated)	< 4.40	5.36				

SMILES	pEC50 [1, 18]	pKi [2]	remaining at 10 min, 0.5 µM [6]	remaining at 10 min, 0.5 µM [7]	Papp at 4 h, 100 µM [9]	also measured
Cc1nc2cc(-c3ccccc3)nn2c(-c2cc(F)c3c(c2C)CCCO3)c1C(OC(C)(C)C)C(=O)O (racemic)		6.77	93%	97%	21.8 ×10⁻⁶ cm/s	pEC50 [17]: 6.92; pEC50 [1]: 6.68
Cc1ccccc1-c1c(C(OC(C)(C)C)C(=O)O)c(C)nc2cc(-c3ccccc3)nn12 (configuration not stated)	4.68	5.47				
Cc1ccc(-c2c(C(O)C(=O)O)c(C)nc3cc(-c4ccccc4)nn23)cc1 (configuration not stated)	< 4.40					
Cc1nc2cc(-c3ccccc3)nn2c(-c2cc(F)c3c(c2C)CCCO3)c1[C@H](OC(C)(C)C)C(=O)O	6.96	7.05				pEC50 [17]: 7.05
COc1ccccc1-c1cccc(-c2cc3nc(C)c([C@H](OC(C)(C)C)C(=O)O)c(-c4cc(F)c5c(c4C)CCCO5)n3n2)c1	8.22		99%	99%	76.5 ×10⁻⁶ cm/s	Vd [3]: 1.8 L/kg; clearance [4]: 28 mL/min/kg; Ratio EC50 [5]: 5; half-life [8]: 180 min; selectivity ratio [10]: 3920; Cmax [11]: 1110 nM; bioavailability [12]: 59%; pEC50 [13]: 7.52; CC50 at 96 h [14]: 23.5 µM; Tmax [15]: 2.3 h; AUC(0-t) [16]: 2.99 µM·h
CC(C)(C)OC(C(=O)O)c1ccccc1-c1ccccc1 (configuration not stated)	4.80	4.17				CC50 at 96 h [14]: 127 µM
Cc1nc2cc(-c3ccc(OCc4ccccc4)cc3)nn2c(-c2cc(F)c3c(c2C)CCCO3)c1C(OC(C)(C)C)C(=O)O (configuration not stated)	7.22		84%	79%	31.3 ×10⁻⁶ cm/s	
Cc1nc2cc(-c3cccc(OCc4ccccc4)c3)nn2c(-c2cc(F)c3c(c2C)CCCO3)c1C(OC(C)(C)C)C(=O)O (configuration not stated)	7.70		72%	83%	57 ×10⁻⁶ cm/s	
Cc1nc2cc(-c3cccc(-c4ccccc4)c3)nn2c(-c2cc(F)c3c(c2C)CCCO3)c1[C@H](OC(C)(C)C)C(=O)O	8.22		78%	96%	73.3 ×10⁻⁶ cm/s	Ratio EC50 [5]: 18; selectivity ratio [10]: 1100; pEC50 [13]: 6.96; CC50 at 96 h [14]: 6.59 µM
Cc1nc2cc(-c3ccccc3)nn2c(N2CCC(C)(C)CC2)c1C(OC(C)(C)C)C(=O)O (configuration not stated)	6.26	7.22	100%		70.3 ×10⁻⁶ cm/s	
COc1ccc(-c2cccc(-c3cc4nc(C)c([C@H](OC(C)(C)C)C(=O)O)c(-c5cc(F)c6c(c5C)CCCO6)n4n3)c2)cn1	8.30		73%	100%	51.4 ×10⁻⁶ cm/s	Ratio EC50 [5]: 5; selectivity ratio [10]: > 4600; pEC50 [13]: 7.64; CC50 at 96 h [14]: > 23 µM
Cc1nc2cc(-c3ccccc3)nn2c(-c2ccc3c(c2)CCCO3)c1C(OC(C)(C)C)C(=O)O (configuration not stated)	6.31	7.40				
Cc1nc2cc(-c3cccc(Oc4ccccc4)c3)nn2c(-c2cc(F)c3c(c2C)CCCO3)c1C(OC(C)(C)C)C(=O)O (configuration not stated)	7.22		100%	97%	47.2 ×10⁻⁶ cm/s	
Cc1nc2cc(-c3ccccc3)nn2c(N2CCCCCC2)c1C(OC(C)(C)C)C(=O)O (configuration not stated)	5.64	6.37				
Cc1nc2cc(-c3cccc(-c4ccccc4)c3)nn2c(-c2cc(F)c3c(c2C)CCCO3)c1C(OC(C)(C)C)C(=O)O (racemic)	7.82		86%	100%	65.2 ×10⁻⁶ cm/s	pEC50 [17]: 8.00
Cc1ccc(Nc2c(C(OC(C)(C)C)C(=O)O)c(C)nc3cc(-c4ccccc4)nn23)cc1 (configuration not stated)	< 4.40	< 4.40				
COc1ccccc1-c1c(C(OC(C)(C)C)C(=O)O)c(C)nc2cc(-c3ccccc3)nn12 (configuration not stated)	< 4.40	< 4.40				
